These results are taken from ChEMBL document CHEMBL4513216, “Probing the Open Global Health Chemical Diversity Library for Multistage-Active Starting Points for Next-Generation Antimalarials” (ACS Infect Dis, 2020).

A short description of this data set: Toxicity liver stage against HepG2, at 10uM. It counts as cell-based. More on the design: test concentration 10 uM, cell line HepG2-A16-CD81EGFP. The following applies: human, HepG2-A16-CD81EGFP cells; read-out: INHIBITION
The essentials:
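Uninfected HepG2-A16-CD81EGFP cells, 3 × 10^3 per well, 1536-well, plated on prespotted compound at 10 μM final, parasite-free screening media added to match infected plates; puromycin 10 μM positive, DMSO 0.5% negative; run in parallel with 48 h PbLuc assay at 37 °C, 5% CO2; viability by CellTiter-Glo luminescence, normalized to controls.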

In the case of `Cc1nn(C)c(C)c1CCC(=O)N1CCc2sccc2C1`, the cytotoxicity at 10 µM amounted to 16.3%.

As to `CC(C)n1cnnc1CNC(=O)c1cnn(Cc2ccccc2)c1`, the cytotoxicity at 10 µM stood at 0.536%.

Turning to `Cc1ccc(C)c2c(O)cc(CN3CCC(=O)NCC3C)nc12` (configuration not stated), the cytotoxicity at 10 µM stood at 2.11%.

Take `O=C(c1ccc(S(=O)(=O)NCCc2ccccn2)cc1)N1CCCC1`: the cytotoxicity at 10 µM is 13.2%.

Consider `Cc1cnn(C2CCCN(C(=O)Cn3ccc(=O)n(C)c3=O)C2)c1` (configuration not stated), for which the cytotoxicity at 10 µM stood at 1.99%.

For `CN(C)S(=O)(=O)c1ccc2c(c1)N(Cc1ccccn1)CCC2`, the cytotoxicity at 10 µM is 0.645%.

In the case of `Nc1ccnc(N2CCC(c3nccn3CC3CC3)CC2)n1`, the cytotoxicity at 10 µM was -0.0638%.

As to `O=C1CCCN1CC1CCCCN1C(=O)Nc1cccc(F)c1` (configuration not stated), the cytotoxicity at 10 µM is -1.8%.

Consider `Cn1cccc1C(=O)Nc1cc(F)ccc1OCC1CCCO1` (configuration not stated), for which the cytotoxicity at 10 µM was -7.59%.

As for `CCN(C)C(=O)CCC(=O)c1cccs1`, the cytotoxicity at 10 µM turned out to be 3.9%.

In the case of `Cn1cnnc1C1CCCN(C(=O)NCCc2ccccn2)C1` (configuration not stated), the cytotoxicity at 10 µM was -21.5%.

Consider `CCn1ccnc1CNc1nccc(-c2c(C)nn(C)c2C)n1`, for which the cytotoxicity at 10 µM was -0.0793%.

Consider `CCOCCC(=O)NCC(C)c1ccsc1` (configuration not stated), for which the cytotoxicity at 10 µM was determined as 15.1%.

For the molecule `Cn1cnc(S(=O)(=O)NCC2CCN(C(=O)Oc3ccccc3)CC2)c1`, the cytotoxicity at 10 µM is -11.1%.

On to `CSC(C)C(=O)N1CCCN(Cc2cscn2)CC1` (configuration not stated), for which the cytotoxicity at 10 µM was -2.19%.

Take `CN(C)c1nccnc1C1CCCN(c2cnccn2)C1` (configuration not stated): the cytotoxicity at 10 µM is -4.92%.

For `CCc1noc(CN(C)Cc2ccc(N3CCCCC3)cc2)n1`, the cytotoxicity at 10 µM was -5.88%.

As for `COc1ccc(C(CNC(=O)c2cnc(C)cn2)N2CCOCC2)cc1` (configuration not stated), the cytotoxicity at 10 µM is 3.04%.

Consider `CCCN(CCO)C(=O)C1CCC(=O)N(CCc2ccc(Cl)cc2)C1` (configuration not stated), for which the cytotoxicity at 10 µM was -12.5%.

With `O=C(NCc1nn(-c2ccccc2)c2c1CCC2)NCC1COCCO1` (configuration not stated), the cytotoxicity at 10 µM is -3.39%.

In the case of `Fc1cnccc1CN1CCCC2(CCN(c3ncccn3)CC2)C1`, the cytotoxicity at 10 µM was -112%.

Turning to `O=C(CCC1CCCN(C(=O)CCc2ccc(F)c(F)c2)C1)NC1CC1` (configuration not stated), the cytotoxicity at 10 µM worked out at 2.49%.

In the case of `COc1ccc(CN(C)[C@@H]2CN(C(=O)c3ccccc3)C[C@H]2O)cc1`, the cytotoxicity at 10 µM is -2.64%.

As to `COCCN1CC2(CCCN(C(=O)NCCc3cccs3)C2)CCC1=O` (configuration not stated), the cytotoxicity at 10 µM is -8.14%.

For `O=C(NCCNc1ncccn1)c1ccc(Cl)s1`, the cytotoxicity at 10 µM was 4.6%.

`CS(=O)(=O)N1C[C@H]2CC[C@@H](C1)N(C(=O)CCc1ccsc1)C2`: the cytotoxicity at 10 µM was determined as 14.3%.

For `O=C(Cn1cc(NC(=O)c2ccc(F)cc2F)cn1)NC1CCCC1`, the cytotoxicity at 10 µM was -0.561%.

Consider `CC(C)NC(=O)N1CCC2(CC1)[C@@H]1CN(C(=O)N(C)C)C[C@@H]1C(=O)N2C`, for which the cytotoxicity at 10 µM stood at 4.32%.

For `Cc1ccc(-c2cc(CS(=O)(=O)NC3CCCNC3=O)on2)cc1` (configuration not stated), the cytotoxicity at 10 µM was -172%.

`Cc1ccc(CN2CCCn3nnc(COCC4CC4)c3C2)s1`: the cytotoxicity at 10 µM is -6.51%.

Turning to `COc1ccccc1CN1CC[C@H]2C[C@@H](C(=O)N3CCCC3)O[C@H]2C1`, the cytotoxicity at 10 µM was 7.28%.

With `Cc1nn(C)cc1-c1ccnc(N2CCN(c3ccccc3)C(=O)C2)n1`, the cytotoxicity at 10 µM is -7.57%.

`Cc1cc(C2CCCN2C(=O)COc2ccc(CC#N)cc2)no1` (configuration not stated): the cytotoxicity at 10 µM was -38.9%.

With `O=C(c1ccoc1)N1CCCn2nnc(COCC3CC3)c2C1`, the cytotoxicity at 10 µM was -68.5%.

`O=C1C(N2CCOC3(CCCC3)C2)CCN1C1CC1` (configuration not stated): the cytotoxicity at 10 µM worked out at 9.4%.

`N#CCCCS(=O)(=O)N1CCCC1CC(=O)c1cccs1` (configuration not stated): the cytotoxicity at 10 µM was -5.07%.

In the case of `CCn1c(CN(C)C)nnc1C1CCN(Cc2ccccc2)CC1`, the cytotoxicity at 10 µM was -11.6%.

For the molecule `COCCNC(=O)[C@H]1CN(Cc2sccc2C)C[C@H]2OCC[C@@H]12`, the cytotoxicity at 10 µM is 2.05%.

Take `Cc1ccc(NC(=O)Cn2ncc(SCC(N)=O)c(Cl)c2=O)cc1`: the cytotoxicity at 10 µM is -16.9%.

Turning to `O=C1CCNC(=O)N1CC(=O)N1CCC1c1ccc(F)cc1` (configuration not stated), the cytotoxicity at 10 µM came to 7.46%.

`CCn1c(CN(C)C)nnc1C1CCN(Cc2cnc(C)nc2)CC1`: the cytotoxicity at 10 µM came to 4.6%.

Consider `Cc1cc2nc(C(C)C)cc(N3CCSCC3)n2n1`, for which the cytotoxicity at 10 µM worked out at 3.24%.

For the molecule `CSCC(=O)Nc1ncn(Cc2cccc(Br)c2)n1`, the cytotoxicity at 10 µM was -12%.

For the molecule `Cc1nc(Nc2nncs2)cc(C2CCCN2)n1` (configuration not stated), the cytotoxicity at 10 µM was -1.03%.

Take `CN1C(=O)C(C)(C)COc2ccc(NS(=O)(=O)Cc3ccccc3)cc21`: the cytotoxicity at 10 µM is 8.2%.

Turning to `Cn1ccnc1CN1CCCN(C(=O)CC(C2CC2)C2CC2)CC1`, the cytotoxicity at 10 µM is -19.8%.

For `COc1cccc(COCC(=O)N2CCCC(n3ccnc3)C2)c1` (configuration not stated), the cytotoxicity at 10 µM was -8.38%.

Take `CCC(CO)N(Cc1ccccn1)C(=O)c1ccc(=O)[nH]c1` (configuration not stated): the cytotoxicity at 10 µM was -0.65%.

With `c1cc(CN2CCC3(CCOCC3COCC3CC3)CC2)ccn1` (configuration not stated), the cytotoxicity at 10 µM is -9.52%.

On to `CCn1nccc1CNc1[nH]cnc2nncc1-2`, for which the cytotoxicity at 10 µM is 3.15%.

As for `Cc1cc(C(=O)NCc2ccnc(N3CCN(C)CC3)c2)sc1C`, the cytotoxicity at 10 µM was -11.7%.

`CC(C)c1cc(C(=O)N2CCCC(Cn3cc(CO)nn3)C2)on1` (configuration not stated): the cytotoxicity at 10 µM was -6.27%.

Take `Cc1ccc(CNC(=O)C2CCNC(=O)C2)c(OCCC(C)C)c1` (configuration not stated): the cytotoxicity at 10 µM is 20.4%.

`Cc1cc(C)n(CCC(=O)N2CCCC(n3cncn3)C2)n1` (configuration not stated): the cytotoxicity at 10 µM was -5.05%.

Regarding `CN(Cc1ncc[nH]1)S(=O)(=O)c1cccc(C(=O)N2CCOCC2)c1`, the cytotoxicity at 10 µM is -9.5%.

`COc1ccc(-c2nnc(CNCCn3cccn3)o2)cc1`: the cytotoxicity at 10 µM is -14.5%.

Consider `CN1CCN(Cc2ccoc2)Cc2cccnc21`, for which the cytotoxicity at 10 µM was 0.899%.

Turning to `CCN(Cc1nc(COC)no1)Cc1cccnc1NC(=O)C(C)(C)C`, the cytotoxicity at 10 µM is -47.9%.

Regarding `CC(O)CN1CCN(C(=O)CCOC(C)C)CC1` (configuration not stated), the cytotoxicity at 10 µM was -3.86%.

On to `CCc1cc(NC2CCS(=O)(=O)C2)nc(N2CCCCC2)n1` (configuration not stated), for which the cytotoxicity at 10 µM was -3.15%.

Take `CN(C)Cc1cnc2n1CCN(C(=O)NCc1ccccc1)CC2`: the cytotoxicity at 10 µM was -6.41%.

As to `CNC(=O)c1sc(C2CCCC2)nc1C`, the cytotoxicity at 10 µM was determined as 13.1%.

Take `CN(C)CCN(Cc1ccc(F)cc1)C(=O)c1ccn(C)c(=O)c1`: the cytotoxicity at 10 µM was -4.62%.

For `Cc1cnc(CNc2ccccc2CN(C)C(=O)c2cccs2)o1`, the cytotoxicity at 10 µM was -3.83%.

As for `O=C(N[C@@H]1CCN(c2nccc3ccccc23)C[C@H]1O)c1cnccn1`, the cytotoxicity at 10 µM was -6.71%.

On to `CN1CC2(CCCN(c3cnccn3)C2)OC1=O` (configuration not stated), for which the cytotoxicity at 10 µM is -43.2%.

For `CCCN1CCC(Nc2nc(C)ns2)CC1`, the cytotoxicity at 10 µM is -8.92%.

As for `O=C(Cn1ccnc1)N1CCC(n2cc(-c3cccc(Cl)c3)nn2)CC1`, the cytotoxicity at 10 µM was -23.4%.

In the case of `CCCn1cnnc1CNC(=O)CC1C(=O)NCCN1C(C)C` (configuration not stated), the cytotoxicity at 10 µM worked out at 0.445%.

Take `COCCC1(C(=O)O)CCCN(CC(=O)NCCc2ccccc2)C1` (configuration not stated): the cytotoxicity at 10 µM was 2.66%.

As to `Cc1n[nH]c(C)c1NC(=O)NCc1cc[nH]n1`, the cytotoxicity at 10 µM was -5.18%.

Regarding `Cc1nn(C)c(Cl)c1C1CCCN1Cc1cn2ccsc2n1` (configuration not stated), the cytotoxicity at 10 µM was -44.5%.

Take `Cc1ncc2c(n1)CN(Cc1ncc(C(C)(C)C)o1)CC2`: the cytotoxicity at 10 µM was 0.96%.

Turning to `CCC1COC2(CCN(C(=O)c3ccco3)CC2)C1` (configuration not stated), the cytotoxicity at 10 µM was -65.4%.

`Cc1cc(CN2CCN(C(=O)NC(C)c3cccs3)CC2)on1` (configuration not stated): the cytotoxicity at 10 µM is -7.72%.

For the molecule `CNC(=O)[C@@H]1C[C@@H](NC(=O)Cc2cccs2)CN1C1CCOCC1`, the cytotoxicity at 10 µM came to 2.7%.

With `COCCNC(=O)[C@@H]1CC[C@@H]2[C@@H](CCN2Cc2cnn(C)c2)O1`, the cytotoxicity at 10 µM was -12.2%.

On to `OC(c1cccs1)C1CCN(c2ncccn2)CC1` (configuration not stated), for which the cytotoxicity at 10 µM was -52.5%.

As to `CCC1=N[C@@]2(CC[C@@H]3CN(C(=O)NCC(C)C)C[C@@H]32)C(=O)N1CC1CC1`, the cytotoxicity at 10 µM is 9.61%.

Take `O=C(Cc1cccs1)N1C[C@@H]2CN(Cc3ccoc3)CCO[C@@H]2C1`: the cytotoxicity at 10 µM is -70.8%.

Take `CCc1nc(C2CCCN(C(=O)c3cc(C(C)C)[nH]n3)C2)no1` (configuration not stated): the cytotoxicity at 10 µM was -1.24%.

As to `CCCn1nc2c(cc1=O)CN(Cc1nc(-c3ccco3)no1)CC2`, the cytotoxicity at 10 µM was -7.69%.

In the case of `Cc1cc(CNc2cc(Cl)ccc2OCCS(C)(=O)=O)no1`, the cytotoxicity at 10 µM was -2.27%.

Turning to `O=C(CCC1CCCCC1)NCc1nnc2ccccn12`, the cytotoxicity at 10 µM stood at 3.47%.

In the case of `O=C(c1cncc(N2CCC3(CCNCC3)CC2)n1)N1CCCC1`, the cytotoxicity at 10 µM is -14.6%.

As for `Cc1ccc(C(=O)N2CCN(Cc3ccccc3)CC2)n1C`, the cytotoxicity at 10 µM is -1.28%.

Regarding `O=C(c1cnccn1)N1CCN2C[C@H](OCc3ccccc3)C[C@H]2C1`, the cytotoxicity at 10 µM was determined as 1.44%.

In the case of `CN(C)c1cccc(C2CCCN2c2nc3c(cnn3C)c(=O)[nH]2)c1` (configuration not stated), the cytotoxicity at 10 µM turned out to be 0.91%.

In the case of `O=C(NC1CCNC1)C1(N2CCCCC2)Cc2ccccc2C1` (configuration not stated), the cytotoxicity at 10 µM was -5.76%.

Turning to `Cc1cc2ccccc2n1CC(=O)NC(C)C(=O)N1CCOCC1` (configuration not stated), the cytotoxicity at 10 µM is 3.57%.

Consider `CC(C)NC(=O)N1CCOC2(CNC2)C1`, for which the cytotoxicity at 10 µM is -0.479%.

Consider `Cc1ccc(NC2CCN(C(=O)c3ccc(C(N)=O)s3)CC2)nn1`, for which the cytotoxicity at 10 µM turned out to be 1.8%.

`Cc1cc(C2CCN(S(=O)(=O)c3cn(C)cn3)CC2)ccn1`: the cytotoxicity at 10 µM is -32.6%.

Regarding `COc1ncccc1C(=O)N1CCC(c2nnc(C3CC3)o2)CC1`, the cytotoxicity at 10 µM was 3.61%.

As for `Cc1nc(CC(=O)N2CCN(C(C)c3ccccc3F)CC2)cs1` (configuration not stated), the cytotoxicity at 10 µM was found to be 2.58%.

On to `Cc1nnc(CN(C)Cc2nc3c(s2)CCCC3)o1`, for which the cytotoxicity at 10 µM is -1.42%.

With `Cn1cnc2c1C(COCc1cccnc1)N(Cc1ccccn1)CC2` (configuration not stated), the cytotoxicity at 10 µM is -13.3%.
